Records with an inconclusive call do not appear.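 The calls were made as follows, unless noted: active = cell viability at or below a set limit in both duplicate runs, the limit being the all-compound median minus 4 SD (cut at about 23% in these data, passing the limit was not always enough); inconclusive = no clear call, values can overlap the other calls; inactive = the rest.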
How the values were obtained:
[1] = OD615 S. cerevisiae growth inhibition, permissive medium, pilot counter-assay, permissive growth control for S. cerevisiae lifespan shortening project (AID 705;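 active = growth inhibition above 25% in both replicates, a cutoff set 3 SD above the mean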); settings: OD615, 24 h, at 10 µM, active compounds read high
Procedure, shortened: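 System: S. cerevisiae with engineered DeaD lifespan system. Medium: SC raffinose/galactose permissive medium. Doses: single compound dose of 10 µM, 0.25% DMSO final. Schedule: 24 h exposure, 30 °C. Measured by: OD615 turbidity read. Read-out: growth inhibition.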

[2] = Restrictive medium S. cerevisiae growth inhibition, OD615, pilot screen of yeast lifespan reduction project, restrictive growth control (AID 706;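 active = growth inhibition above a set limit, 3 SD over mean compound inhibition, in both replicates, cut at about 43% in these data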;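 also: modified DeaD lifespan yeast strain shifted to restrictive glucose medium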); settings: OD615, 48 h, at 10 µM, active compounds read high
Procedure, shortened: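 Assay system – genetically modified Saccharomyces cerevisiae, DeaD replicative lifespan assay strain · Medium – CSMM-D glucose medium · Doses – 10 µM compound, 0.25% DMSO · Times – 4 h pre-incubation, 48 h exposure at 30 °C · Signal – optical density at 615 nm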

[3] = viability gain of MRP-1-high H69AR cells under doxorubicin, pilot screen, MRP-1 activator project, CellTiter-Glo, duplicate (AID 807;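 active = viability increase at or above a cutoff of the median across tested compounds plus 3 SD, cut at about 8.5% in these data, passing the limit was not always enough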;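 also: compound pretreatment 18-22 h then 72 h combined with doxorubicin; 0% = doxorubicin alone and 100% = vehicle without doxorubicin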); settings: H69AR viability with doxorubicin, CellTiter-Glo luminescence; at 10 µM; active compounds read high
[4] = growth suppression of beta-catenin knockout HCT116, pilot screen, human colon tumor cells (AID 823); settings: CellTiter-Glo, 60 h, at 10 µM, active compounds read low;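 also: 0% = wells killed by 20 µM Hyamine and 100% = untreated DMSO cell wells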
[5] = growth suppression of PTEN-deleted HCT116, pilot screen, cell-based, HCT116 clonal line, CellTiter-Glo (AID 824;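 active = viability at or below 27.92% in each of two runs, the all-compound median minus 4 SD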;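 also: 0% = 20 µM Hyamine control and 100% = vehicle cell control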); settings: 60 h, at 10 µM, active compounds read low
[6] = inhibitors of the yeast RAM network, pilot screen, dse1pr::URA3 reporter, 5-FOA selection (AID 869;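 active = inhibition over a set limit, the all-compound mean plus 3 SD, in both replicate runs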;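 also: 0% = DMSO wells with no growth and 100% = 10 µM 1-NA-PP1 with full growth; RAM network block rescues cells from 5-FOA so hits raise OD615 growth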); settings: S. cerevisiae dse1pr::URA3 5-FOA growth, OD615, 2 d; at 10 µM; active compounds read high; strain carries analog-sensitive mutant Cbk1 kinase
[7] = RAM signaling pathway blockade in yeast – S. cerevisiae, Pdr1DBD-CYC8 efflux-inhibited sensitized strain, primary screen (AID 1298;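 active = RAM network inhibition above 8.4% in each of two replicates, 3 SD over the compound average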;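 also: 0% = DMSO untreated cells without growth and 100% = 10 µM 1-NA-PP1 full growth; higher means more yeast growth rescued from 5-FOA killing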); settings: S. cerevisiae cbk1-as DSE1-URA3 strain, 5-FOA growth OD615, 2 d; at 50 µM; active compounds read high

CCOc1ccccc1NC(=O)c1c(NC(=O)CNCc2ccco2)sc2c1CCC2
inactive: growth inhibition [1] 7.42% | growth inhibition [2] -15.1% | viability increase [3] -6.75% | viability [4] 76.7% | viability [5] 55.5% | inhibition [6] 1.43% | RAM network inhibition [7] 8.57%

COc1ccc(C(=O)NCC23C=CC(O2)C2C(=O)N(Cc4ccccc4)C(=O)C23)cc1 (configuration not stated)
inactive: growth inhibition [1] -5.3% | growth inhibition [2] 13.4% | viability increase [3] -0.77% | viability [4] 85.1% | viability [5] 88.8% | inhibition [6] 2.19% | RAM network inhibition [7] 3.67%

CC1=CS/C(=C(/C#N)C(=O)N2CCOCC2)N1c1ccccc1
inactive: growth inhibition [1] -2.33% | growth inhibition [2] 1.7% | viability increase [3] -1.17% | viability [4] 94.2% | viability [5] 94.7% | inhibition [6] 0.255% | RAM network inhibition [7] 0.92%

COc1ccc(-c2noc(CN3CCN(c4ccccc4)CC3)n2)cc1
inactive: growth inhibition [1] -12.7% | growth inhibition [2] -10.2% | viability increase [3] -1.14% | viability [4] 93.6% | viability [5] 88.4% | inhibition [6] 1% | RAM network inhibition [7] 5.43%

O=C(c1ccc(CS(=O)(=O)c2ccc(Br)cc2)o1)N1CCOCC1
inactive: growth inhibition [1] -10.2% | growth inhibition [2] -12.6% | viability increase [3] -0.67% | viability [4] 104% | viability [5] 97.3% | inhibition [6] 2.23% | RAM network inhibition [7] 0.1%

O=C(NCc1ccco1)C1c2ccccc2Oc2ccccc21
inactive: growth inhibition [1] -6.75% | growth inhibition [2] 6.04% | viability increase [3] -5.24% | viability [4] 83.8% | viability [5] 88.4% | inhibition [6] 0.12% | RAM network inhibition [7] 3.94%

O=C1c2ccccc2S(=O)(=O)N1CC(O)COc1ccc(Br)cc1 (configuration not stated)
inactive: growth inhibition [1] -2.32% | growth inhibition [2] 5.18% | viability increase [3] -0.35% | viability [4] 106% | viability [5] 97.4% | inhibition [6] 1.39% | RAM network inhibition [7] 2.2%

COc1ccccc1-c1c(C#N)c(SCC(=O)N2CCCC2)nc(C)c1C(N)=O
inactive: growth inhibition [1] -2.97% | growth inhibition [2] -7.78% | viability increase [3] -0.18% | viability [4] 101% | viability [5] 98.2% | inhibition [6] 1.73% | RAM network inhibition [7] 1.04%

CC(C)c1ccc(C2CC(=O)N3CN(C)CSC3=C2C#N)cc1 (configuration not stated)
inactive: growth inhibition [1] 4.19% | growth inhibition [2] 25% | viability increase [3] -4.3% | viability [4] 91.4% | viability [5] 93.9% | inhibition [6] 1.75% | RAM network inhibition [7] -0.52%

O=C1CCC(=O)N1c1ccc(CSc2nc3ccccc3[nH]2)cc1
inactive: growth inhibition [1] -4.96% | growth inhibition [2] -2.19% | viability increase [3] 0.79% | viability [4] 104% | viability [5] 92.9% | inhibition [6] 1.06% | RAM network inhibition [7] 2.24%

CCN(CC)CCCN1C(=O)C(O)=C(C(C)=O)C1c1ccc(OC)cc1OC (configuration not stated)
inactive: growth inhibition [1] -0.68% | growth inhibition [2] -3.67% | viability increase [3] -2.64% | viability [4] 98.5% | viability [5] 92.4% | inhibition [6] 1.03% | RAM network inhibition [7] 1.44%

CCOc1cc(/C=N/n2cnnc2)ccc1OCC(=O)Nc1ccccc1OC
inactive: growth inhibition [1] 0.995% | growth inhibition [2] 0.62% | viability increase [3] -1.37% | viability [4] 101% | viability [5] 95.7% | inhibition [6] 1.91% | RAM network inhibition [7] 2.52%

Cn1c(CSc2nc3ccc(Br)cc3[nH]2)nc2ccccc21
inactive: growth inhibition [1] -3.63% | growth inhibition [2] 12.1% | viability increase [3] 1.66% | viability [4] 90.8% | viability [5] 85.2% | inhibition [6] 1.4% | RAM network inhibition [7] 9.55%

COc1ccc(Nc2nc(C)cc(C)c2C#N)cc1OC
inactive: growth inhibition [1] -2.02% | growth inhibition [2] 5.43% | viability increase [3] 1.79% | viability [4] 107% | viability [5] 107% | inhibition [6] 0.715% | RAM network inhibition [7] 1.79%

COc1cc2c(C(=O)NCc3ccccn3)cn(C)c(=O)c2cc1OC
inactive: growth inhibition [1] -8.38% | growth inhibition [2] -2.63% | viability increase [3] -1.1% | viability [4] 102% | viability [5] 95.3% | inhibition [6] 1.86% | RAM network inhibition [7] 1.07%

CC1(C)SCC2C(=O)N3C(CSC3(C)C)C(=O)N21 (configuration not stated)
inactive: growth inhibition [1] 2.82% | growth inhibition [2] -6.7% | viability increase [3] 0.02% | viability [4] 107% | viability [5] 96.2% | inhibition [6] 1.5% | RAM network inhibition [7] 4.22%

CC(C)NC(=O)CCCc1ccccc1
inactive: growth inhibition [1] -8% | growth inhibition [2] -14.1% | viability increase [3] -1.04% | viability [4] 92.1% | viability [5] 91.1% | inhibition [6] 1.2% | RAM network inhibition [7] -0.58%

CCCCNC(=O)CS(=O)Cc1nc(-c2cccc(C)c2)oc1C (configuration not stated)
inactive: growth inhibition [1] -13.2% | growth inhibition [2] -6.67% | viability increase [3] -2.67% | viability [4] 96.2% | viability [5] 98.1% | inhibition [6] 1.14% | RAM network inhibition [7] 0.26%

CCc1ccc(NC(=O)CSc2nc3c(c(=O)n(C)c(=O)n3C)n2C)cc1
inactive: growth inhibition [1] 3.77% | growth inhibition [2] -8% | viability increase [3] -1.41% | viability [4] 91.8% | viability [5] 94.6% | inhibition [6] 1.03% | RAM network inhibition [7] 0.68%

Cc1cccc(-n2c(CNC(=O)c3ccccc3)nnc2SCC(=O)Nc2nccs2)c1
inactive: growth inhibition [1] 4.21% | growth inhibition [2] 15.6% | viability increase [3] -3.48% | viability [4] 112% | viability [5] 103% | inhibition [6] 1.17% | RAM network inhibition [7] 5.7%

CN(C)C(=O)CSc1nnc(-c2cccnc2)n1-c1ccccc1
inactive: growth inhibition [1] -5.85% | growth inhibition [2] -5.54% | viability increase [3] -0.98% | viability [4] 98.6% | viability [5] 95.1% | inhibition [6] 1.36% | RAM network inhibition [7] 2.91%

COc1cc2c(cc1OC)C1=C(C#N)CN(CC(=O)O)CN1CC2
inactive: growth inhibition [1] -0.125% | growth inhibition [2] 11.3% | viability increase [3] -4.43% | viability [4] 106% | viability [5] 96% | inhibition [6] 1.7% | RAM network inhibition [7] 1.9%

O=C(NCN1CCc2ccccc2C1)c1cnccn1
inactive: growth inhibition [1] -18.3% | growth inhibition [2] -15.1% | viability increase [3] -3.49% | viability [4] 96.3% | viability [5] 96.6% | inhibition [6] 3.92% | RAM network inhibition [7] 5.24%

COc1ccc(NC(=O)C(c2ccccc2)N(C)C(=O)c2cnccn2)cc1 (configuration not stated)
inactive: growth inhibition [1] -4.62% | growth inhibition [2] -12.6% | viability increase [3] -1.52% | viability [4] 99.2% | viability [5] 90.8% | inhibition [6] 0.88% | RAM network inhibition [7] 0.05%

O=c1c2[nH]c3ccc(F)cc3c2ncn1CCN1CCN(Cc2ccccc2)CC1
inactive: growth inhibition [1] -2.19% | growth inhibition [2] 1.39% | viability increase [3] -3.25% | viability [4] 86.3% | viability [5] 80.3% | inhibition [6] 1.52% | RAM network inhibition [7] 1.11%

COc1ccc(NC(=O)C2CCN(S(=O)(=O)c3cccnc3)CC2)cc1Cl
inactive: growth inhibition [1] -8.66% | growth inhibition [2] -13.1% | viability increase [3] -3.56% | viability [4] 97.3% | viability [5] 100% | inhibition [6] 1.77% | RAM network inhibition [7] 2.55%

Cc1nc(SCC(=O)Nc2cccc(Cl)c2)n[nH]1
inactive: growth inhibition [1] -4.9% | growth inhibition [2] -4.81% | viability increase [3] -1.48% | viability [4] 97% | viability [5] 97.7% | inhibition [6] 0.56% | RAM network inhibition [7] -0.63%

O=C(NC1CCCCC1)C1CCN(S(=O)(=O)c2cccc3cccnc23)CC1
inactive: growth inhibition [1] 4.71% | growth inhibition [2] -0.575% | viability increase [3] -0.83% | viability [4] 101% | viability [5] 102% | inhibition [6] 0.46% | RAM network inhibition [7] 1.34%

c1coc(Cn2c(SCc3nc4ccccc4[nH]3)nnc2-c2cccs2)c1
inactive: growth inhibition [1] 0.98% | growth inhibition [2] 21.3% | viability increase [3] -1.17% | viability [4] 93% | viability [5] 89.8% | inhibition [6] 3.64% | RAM network inhibition [7] 1.24%

c1ccc(COc2ccc(Nc3ncnc4nc[nH]c34)cc2)cc1
inactive: growth inhibition [1] -2.53% | growth inhibition [2] 7.49% | viability increase [3] -0.86% | viability [4] 85.7% | viability [5] 83% | inhibition [6] 0.435% | RAM network inhibition [7] 4.8%

COC(=O)CCC(=O)Nc1nc(-c2ccccc2)cs1
inactive: growth inhibition [1] -18.5% | growth inhibition [2] -17.9% | viability increase [3] -0.35% | viability [4] 99% | viability [5] 99.1% | inhibition [6] 0.475% | RAM network inhibition [7] 11%

CCOc1ccc(N(CC(=O)NC(C)(C)C)S(=O)(=O)c2c(C)noc2C)cc1
inactive: growth inhibition [1] -19.9% | growth inhibition [2] -9.45% | viability increase [3] -4.94% | viability [4] 81.5% | viability [5] 81.8% | inhibition [6] 0.36% | RAM network inhibition [7] -1%

O=C(NC1CC1)c1ccc(CS(=O)(=O)c2c(Cl)cccc2Cl)o1
inactive: growth inhibition [1] 3.79% | growth inhibition [2] -6.65% | viability increase [3] -2.96% | viability [4] 105% | viability [5] 97.4% | inhibition [6] 0.475% | RAM network inhibition [7] 4.31%

COC(=O)c1cnn2c(C)c(Cc3cccc(F)c3)c(C)nc12
inactive: growth inhibition [1] -5.12% | growth inhibition [2] -16% | viability increase [3] -5.7% | viability [4] 92.3% | viability [5] 80.9% | inhibition [6] 1.53% | RAM network inhibition [7] 2.9%

O=C(NCCCc1ccccc1)c1ccncc1
inactive: growth inhibition [1] 1.08% | growth inhibition [2] 0.81% | viability increase [3] -0.23% | viability [4] 98.4% | viability [5] 99.4% | inhibition [6] 0.45% | RAM network inhibition [7] 6.46%

O=C(CSc1nc2c(c(=O)n1-c1ccc(Cl)cc1)SCC2)N1CCOCC1
inactive: growth inhibition [1] -10.3% | growth inhibition [2] -2.5% | viability increase [3] -2.79% | viability [4] 97.6% | viability [5] 101% | inhibition [6] -0.06% | RAM network inhibition [7] -0.16%

From PubChem BioAssay
